Data as given in paper PMC4259821 (European journal of pharmacology, 2014).
Counter-ions that a name gives are not always drawn.

Columns and labels:
[1] = test system: ICSS in rats; assay: Intracranial self-stimulation; type: in vivo, rat; conditions: i.p.
[2] = test system: food-maintained responding; conditions: rats, ref Schmoutz et al., 2012, cited from earlier work
[3] = biological target: TRPV1 (Homo sapiens, UniProt Q8NER1); assay: Calcium mobilization assay, TRPV1; type: cell-based
How it was run: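 HEK293 cells stably expressing human TRPV1, plated overnight at 30,000 cells/well on PEI-coated plates in DMEM-HG with 10% FBS. Calcium 5 dye in HBSS, 20 mM HEPES, 2.5 mM probenecid, pH 7.4, for 45 min at 37°C. Antagonist mode: 15 min compound pretreatment, then EC50–EC80 capsaicin. Agonist mode: compound added directly. Three-parameter logistic fit.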

[4] = biological target: 5HT2B (Homo sapiens, UniProt P41595); assay: Calcium mobilization assay, 5-HT2B; type: cell-based
5HT2B, sequence (P41595 whole entry): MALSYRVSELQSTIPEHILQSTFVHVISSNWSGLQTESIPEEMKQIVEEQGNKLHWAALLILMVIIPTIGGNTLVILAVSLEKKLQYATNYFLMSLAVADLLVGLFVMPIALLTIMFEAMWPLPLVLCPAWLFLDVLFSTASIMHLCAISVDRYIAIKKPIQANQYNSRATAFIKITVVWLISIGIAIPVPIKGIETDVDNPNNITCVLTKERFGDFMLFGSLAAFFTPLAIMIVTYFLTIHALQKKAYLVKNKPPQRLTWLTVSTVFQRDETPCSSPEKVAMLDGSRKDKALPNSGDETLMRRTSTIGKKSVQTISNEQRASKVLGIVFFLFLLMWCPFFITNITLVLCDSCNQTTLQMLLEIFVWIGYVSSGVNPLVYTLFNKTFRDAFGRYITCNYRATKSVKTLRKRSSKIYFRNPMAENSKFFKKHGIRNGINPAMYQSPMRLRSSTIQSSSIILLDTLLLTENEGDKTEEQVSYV
How it was run: (§1)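 Stable human 5-HT2A or 5-HT2B HEK293 cells were plated overnight on PEI-coated plates at 40,000 or 35,000 cells/well in DMEM-HG, 10% FBS, 15 mM HEPES. Calcium 5 dye was loaded for 45 min at 37°C in HBSS/HEPES/probenecid, pH 7.4. Antagonist mode used 15 min compound pretreatment, then EC50–EC80 5-HT. Peak fluorescence change was fit to a three-parameter logistic.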

[5] = biological target: CaV 3.2 (Homo sapiens, UniProt O95180); assay: Calcium voltage channel 3.2 calcium mobilization assay; type: cell-based
[6] = biological target: kappa opioid receptor (Homo sapiens, UniProt P41145); assay: Calcium mobilization assay, kappa opioid receptor; type: cell-based
kappa opioid receptor, sequence (P41145 whole entry): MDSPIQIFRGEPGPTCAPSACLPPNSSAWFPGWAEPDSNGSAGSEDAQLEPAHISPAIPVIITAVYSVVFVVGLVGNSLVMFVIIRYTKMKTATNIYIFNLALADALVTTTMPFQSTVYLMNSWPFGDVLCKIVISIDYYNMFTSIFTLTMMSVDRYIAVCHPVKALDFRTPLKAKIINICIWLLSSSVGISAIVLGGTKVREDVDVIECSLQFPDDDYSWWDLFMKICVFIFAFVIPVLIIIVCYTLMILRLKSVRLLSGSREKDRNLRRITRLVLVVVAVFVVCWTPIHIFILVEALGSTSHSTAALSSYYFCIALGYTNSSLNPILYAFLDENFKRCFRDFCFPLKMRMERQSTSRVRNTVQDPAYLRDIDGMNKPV

[7] = biological target: CB1 (Homo sapiens, UniProt P21554); assay: Calcium mobilization assay, CB1; type: cell-based
CB1, sequence (P21554 whole entry): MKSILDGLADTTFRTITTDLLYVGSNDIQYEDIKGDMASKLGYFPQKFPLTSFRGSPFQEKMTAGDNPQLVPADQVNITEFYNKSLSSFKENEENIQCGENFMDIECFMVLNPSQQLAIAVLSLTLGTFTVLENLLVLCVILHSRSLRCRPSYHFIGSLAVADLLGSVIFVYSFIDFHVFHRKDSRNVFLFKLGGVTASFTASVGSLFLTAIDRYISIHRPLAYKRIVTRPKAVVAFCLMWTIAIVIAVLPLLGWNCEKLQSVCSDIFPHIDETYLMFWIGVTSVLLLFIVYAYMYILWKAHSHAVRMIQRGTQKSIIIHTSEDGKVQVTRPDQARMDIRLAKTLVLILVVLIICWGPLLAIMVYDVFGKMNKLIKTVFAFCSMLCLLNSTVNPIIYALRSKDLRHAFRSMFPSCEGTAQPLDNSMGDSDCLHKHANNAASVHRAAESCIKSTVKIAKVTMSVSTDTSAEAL

[8] = test system: NPS receptors; conditions: calcium mobilization; ref Zhang et al., 2008; cited from earlier work
[9] = biological target: 5HT2A (Homo sapiens, UniProt P28223); assay: Calcium mobilization assay, 5-HT2A; type: cell-based
5HT2A, sequence (P28223 whole entry): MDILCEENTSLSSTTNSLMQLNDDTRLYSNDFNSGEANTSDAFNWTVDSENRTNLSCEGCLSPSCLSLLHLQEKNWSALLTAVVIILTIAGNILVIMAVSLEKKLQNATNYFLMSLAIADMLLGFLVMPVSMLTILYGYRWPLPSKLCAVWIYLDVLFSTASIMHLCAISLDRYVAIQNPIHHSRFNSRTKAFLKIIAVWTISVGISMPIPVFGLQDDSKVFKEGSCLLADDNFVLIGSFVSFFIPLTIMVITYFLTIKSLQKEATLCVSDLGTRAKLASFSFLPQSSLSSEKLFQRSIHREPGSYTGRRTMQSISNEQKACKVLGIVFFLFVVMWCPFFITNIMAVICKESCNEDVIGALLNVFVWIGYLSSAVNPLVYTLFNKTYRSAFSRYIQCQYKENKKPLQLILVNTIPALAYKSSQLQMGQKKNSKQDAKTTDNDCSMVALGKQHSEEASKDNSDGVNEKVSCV
How it was run: as §1

[10] = biological target: CaV 3.1 (Homo sapiens, UniProt O43497); assay: Calcium voltage channel 3.1 calcium mobilization assay; type: cell-based
[11] = biological target: mu opioid receptor (Homo sapiens, UniProt P35372); assay: Calcium mobilization assay, mu opioid receptor; type: cell-based
mu opioid receptor, sequence (P35372 whole entry): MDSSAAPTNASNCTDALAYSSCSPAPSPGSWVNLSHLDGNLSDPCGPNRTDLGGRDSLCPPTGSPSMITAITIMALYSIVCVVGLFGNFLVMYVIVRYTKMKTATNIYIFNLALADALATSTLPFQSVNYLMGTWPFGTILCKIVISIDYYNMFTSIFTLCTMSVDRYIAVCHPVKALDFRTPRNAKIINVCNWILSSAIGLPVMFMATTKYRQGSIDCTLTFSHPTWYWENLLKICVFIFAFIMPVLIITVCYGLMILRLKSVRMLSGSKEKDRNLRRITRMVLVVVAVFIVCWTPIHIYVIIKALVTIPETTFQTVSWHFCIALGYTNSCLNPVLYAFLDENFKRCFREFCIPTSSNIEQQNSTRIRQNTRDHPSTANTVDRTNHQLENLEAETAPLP

[12] = biological target: T1, APJ (Apelin) (Homo sapiens, UniProt P35414); assay: Calcium mobilization assay, APJ; type: cell-based
T1 sequence (P35414 1-380): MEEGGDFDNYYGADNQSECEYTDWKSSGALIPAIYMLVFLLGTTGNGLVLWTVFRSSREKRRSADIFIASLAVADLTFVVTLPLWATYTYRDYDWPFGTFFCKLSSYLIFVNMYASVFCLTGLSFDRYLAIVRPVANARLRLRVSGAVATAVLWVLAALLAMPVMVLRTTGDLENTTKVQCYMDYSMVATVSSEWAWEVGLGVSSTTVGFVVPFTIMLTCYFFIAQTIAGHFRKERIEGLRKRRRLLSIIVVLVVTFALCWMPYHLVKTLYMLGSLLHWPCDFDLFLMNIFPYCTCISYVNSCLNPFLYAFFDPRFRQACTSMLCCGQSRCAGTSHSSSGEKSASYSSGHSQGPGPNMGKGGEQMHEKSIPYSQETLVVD
How it was run: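 CHO-Gα16-APJ cells were plated overnight at 30,000 cells/well in DMEM/F12 with 10% FBS and loaded with Calcium 5 dye for 45 min at 37°C. Compound dilutions contained BSA/DMSO: 2.25% BSA/9% DMSO for pretreatment, 0.25% BSA/1% DMSO for treatment. Antagonist mode: 15 min pretreatment, then EC50–EC80 apelin. Fluorescence was read on FLIPR or FlexStation. EC50/IC50 came from a three-parameter logistic fit.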

[13] = biological target: CB2 (Homo sapiens, UniProt P34972); assay: Calcium mobilization assay, CB2; type: cell-based
CB2, sequence (P34972 whole entry): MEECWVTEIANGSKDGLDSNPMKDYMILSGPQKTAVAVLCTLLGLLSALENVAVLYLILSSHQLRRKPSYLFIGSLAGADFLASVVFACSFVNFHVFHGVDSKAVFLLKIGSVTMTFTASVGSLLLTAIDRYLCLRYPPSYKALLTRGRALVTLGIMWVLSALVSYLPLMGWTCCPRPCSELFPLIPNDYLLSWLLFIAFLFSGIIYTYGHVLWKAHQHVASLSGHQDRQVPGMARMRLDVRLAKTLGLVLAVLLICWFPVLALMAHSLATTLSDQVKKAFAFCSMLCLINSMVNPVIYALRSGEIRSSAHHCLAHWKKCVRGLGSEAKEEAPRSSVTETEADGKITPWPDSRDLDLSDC

[14] = test system: NPS receptors; assay: In vitro calcium mobilization assay, NPS receptor antagonism; type: cell-based; conditions: vs 13 receptors and ion channels of Table 1
[15] = biological target: T2, hTAAR1 (Homo sapiens, UniProt Q96RJ0); assay: hTAAR1 cAMP assay; type: cell-based
T2 sequence (Q96RJ0 1-339): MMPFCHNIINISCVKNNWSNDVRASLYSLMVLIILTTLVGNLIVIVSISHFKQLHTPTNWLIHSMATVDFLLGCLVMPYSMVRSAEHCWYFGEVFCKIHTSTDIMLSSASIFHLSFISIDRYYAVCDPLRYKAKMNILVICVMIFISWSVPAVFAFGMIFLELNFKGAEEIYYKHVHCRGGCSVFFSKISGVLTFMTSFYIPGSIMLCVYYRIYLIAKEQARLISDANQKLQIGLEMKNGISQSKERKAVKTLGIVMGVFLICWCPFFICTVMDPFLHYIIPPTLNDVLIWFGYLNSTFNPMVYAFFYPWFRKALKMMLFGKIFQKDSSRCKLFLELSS

[16] = biological target: T3, 5HT1A (Homo sapiens, UniProt P08908); assay: Calcium mobilization assay, 5-HT1A; type: cell-based
T3 sequence (P08908 1-422): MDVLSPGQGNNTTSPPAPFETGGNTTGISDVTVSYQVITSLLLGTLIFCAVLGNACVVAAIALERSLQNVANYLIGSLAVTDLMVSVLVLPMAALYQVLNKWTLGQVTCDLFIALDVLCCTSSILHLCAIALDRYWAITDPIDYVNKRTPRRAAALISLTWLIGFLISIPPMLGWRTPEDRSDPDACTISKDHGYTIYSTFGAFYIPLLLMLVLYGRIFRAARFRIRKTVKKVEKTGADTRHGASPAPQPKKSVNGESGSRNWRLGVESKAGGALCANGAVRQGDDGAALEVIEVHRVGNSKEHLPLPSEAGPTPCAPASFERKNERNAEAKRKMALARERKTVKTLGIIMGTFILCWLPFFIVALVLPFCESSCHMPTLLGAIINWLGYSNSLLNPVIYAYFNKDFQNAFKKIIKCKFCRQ
How it was run: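 CHO-Gα16 cells stably expressing human 5-HT1A, plated overnight at 25,000 cells/well in Ham's F12 with 10% FBS. Calcium 5 dye (1:40) in HBSS, 20 mM HEPES, 2.5 mM probenecid, pH 7.4, for 45 min at 37°C. Agonist mode: compound added at 10 s, fluorescence read 90 s. Antagonist mode: 15 min compound pretreatment, then EC50–EC80 5-HT. Three-parameter logistic fit.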

[17] = test system: cocaine self-administration; conditions: rats; 5–30 mg/kg i.p.; ref Schmoutz et al., 2012; cited from earlier work
[18] = biological target: delta opioid receptor (Homo sapiens, UniProt P41143); assay: Calcium mobilization assay, delta opioid receptor; type: cell-based
delta opioid receptor, sequence (P41143 whole entry): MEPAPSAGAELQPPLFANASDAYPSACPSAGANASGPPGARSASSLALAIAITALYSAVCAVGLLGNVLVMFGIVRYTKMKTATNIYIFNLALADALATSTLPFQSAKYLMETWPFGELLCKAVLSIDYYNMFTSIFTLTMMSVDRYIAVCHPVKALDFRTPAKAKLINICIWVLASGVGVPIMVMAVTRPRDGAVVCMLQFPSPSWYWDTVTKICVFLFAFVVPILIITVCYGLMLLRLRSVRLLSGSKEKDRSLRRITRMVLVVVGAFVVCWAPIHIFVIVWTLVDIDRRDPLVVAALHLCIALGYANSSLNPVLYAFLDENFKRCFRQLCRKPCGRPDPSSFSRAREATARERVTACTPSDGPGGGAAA

TRPV1, sequence (Q8NER1 whole entry): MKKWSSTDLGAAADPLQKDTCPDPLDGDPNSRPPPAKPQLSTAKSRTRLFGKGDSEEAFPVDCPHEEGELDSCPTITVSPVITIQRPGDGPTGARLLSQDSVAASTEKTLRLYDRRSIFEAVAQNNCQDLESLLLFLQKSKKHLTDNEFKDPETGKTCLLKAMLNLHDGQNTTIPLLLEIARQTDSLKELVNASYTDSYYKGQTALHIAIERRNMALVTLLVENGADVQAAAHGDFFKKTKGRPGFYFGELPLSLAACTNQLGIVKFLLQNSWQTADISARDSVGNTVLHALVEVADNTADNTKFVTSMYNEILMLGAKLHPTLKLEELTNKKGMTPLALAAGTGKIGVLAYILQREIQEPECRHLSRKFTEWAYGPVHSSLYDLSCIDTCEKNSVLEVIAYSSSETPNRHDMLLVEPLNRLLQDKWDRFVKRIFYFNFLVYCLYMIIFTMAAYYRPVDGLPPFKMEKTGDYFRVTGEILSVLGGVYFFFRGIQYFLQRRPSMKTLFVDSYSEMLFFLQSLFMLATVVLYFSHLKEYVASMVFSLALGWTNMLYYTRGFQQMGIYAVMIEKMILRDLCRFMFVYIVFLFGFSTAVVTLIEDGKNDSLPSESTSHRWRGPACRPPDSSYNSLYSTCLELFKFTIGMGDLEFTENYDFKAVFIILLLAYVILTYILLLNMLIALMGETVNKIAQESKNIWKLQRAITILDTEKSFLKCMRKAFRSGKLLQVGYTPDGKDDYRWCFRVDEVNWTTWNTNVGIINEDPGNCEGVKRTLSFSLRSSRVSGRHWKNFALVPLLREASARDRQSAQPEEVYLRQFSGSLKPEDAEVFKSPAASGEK

CCCC(C(=O)c1ccc2c(c1)OCO2)N1CCCC1.Cl (racemic) [MDPV, (±)-3,4-methylenedioxypyrovalerone HCl, reference compound]
Effect on ICSS, drug alone ([1]; 3.2 mg/kg MDPV vs vehicle + vehicle): facilitated ICSS across a broad range of frequencies (1.75–2.05 log Hz)

O=C(NCCN1CCCCC1)N1CCN2C(=O)OC(c3ccccc3)(c3ccccc3)C2C1 (stereo not shown) [RTI-118, 3-oxo-1,1-diphenyl-N-(2-(piperidin-1-yl)ethyl)tetrahydro-1H-oxazolo[3,4-a]pyrazine-7(3H)-carboxamide]
Reduction in rates of food-maintained responding ([2]; 30 mg/kg): up to 20%
Effect on rates of food-maintained responding ([2]; doses up to 20 mg/kg IP): had no effect on rates of food-maintained responding
EC50 [3]: > 10 µM
IC50 [3]: > 10 µM
EC50 [4]: > 10 µM
IC50 [4]: > 10 µM
IC50 [5]: > 10 µM
EC50 [6]: > 10 µM
IC50 [6]: > 10 µM
EC50 [7]: > 10 µM
IC50 [7]: > 10 µM
Ke value as an antagonist at NPS receptors [8]: 109 ± 23 nM
EC50 [9]: > 10 µM
IC50 [9]: > 10 µM
IC50 [10]: > 10 µM
EC50 [11]: > 10 µM
IC50 [11]: > 10 µM
EC50 [12]: > 10 µM
IC50 [12]: > 10 µM
EC50 [13]: > 10 µM
IC50 [13]: > 10 µM
Effect on ICSS, drug alone ([1]; 10 mg/kg RTI-118): significantly increased ICSS at one frequency (1.9 log Hz)
Effect of pretreatment on MDPV-induced facilitation of ICSS ([1]; 32 mg/kg RTI-118 + 3.2 mg/kg MDPV): did not alter MDPV-induced facilitation of ICSS
Effect on ICSS, drug alone ([1]; 32 mg/kg RTI-118, first group of rats): significantly decreased ICSS at only one frequency (2.05 log Hz)
Effect on ICSS, drug alone ([1]; 32 mg/kg RTI-118, second group of rats (MDPV study)): did not significantly alter ICSS at any frequency
Effect on ICSS, drug alone ([1]; low doses of 3.2–10 mg/kg RTI-118): had little effect on ICSS
Effect of pretreatment on cocaine-induced facilitation of ICSS ([1]; pretreatment + 10 mg/kg cocaine vs vehicle + 10 mg/kg cocaine): attenuation of cocaine effects was statistically significant only at the highest RTI-118 dose (32 mg/kg)
Selectivity for NPS receptors relative to the other targets [14]: at least 100 fold
EC50 [15]: > 10 µM
IC50 [15]: > 10 µM
EC50 [16]: > 10 µM
IC50 [16]: > 10 µM
Effect on cocaine self-administration [17]: dose-dependent and nearly complete elimination of cocaine self-administration
EC50 [18]: > 10 µM
IC50 [18]: > 10 µM

COC(=O)[C@H]1[C@@H](OC(=O)c2ccccc2)C[C@@H]2CC[C@H]1N2C [Cocaine, (−)-Cocaine HCl, reference compound]
Effect on ICSS, drug alone ([1]; 10 mg/kg cocaine): facilitated ICSS across a broad range of six frequencies (1.75–2.0 log Hz)
